27 molecules from ChEMBL document CHEMBL1932925, “Synthesis, biological evaluation, and molecular docking studies of cinnamic acyl 1,3,4-thiadiazole amide derivatives as novel antitubulin agents” (Bioorg Med Chem, 2012) can be followed below.

Converted amounts (≈) assume the structure as drawn.

Assay [1] deals with MCF7. Kind of assay: Antiproliferative activity against human MCF7 cells after 48 hrs by MTT assay. It counts as functional, cell-based. Conditions: MCF7, 48 h. Put shortly:
(§1)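 Cells diluted to 2×10^4 cells mL⁻¹ in complete medium, plated and held 24 h at 37 °C, 5% CO₂ before dosing at pre-set concentrations. After 48 h exposure, MTT (2.5 mg mL⁻¹ in PBS) added for 4 h, then SDS–isobutyl alcohol–HCl extraction solution overnight at 37 °C. Absorbance read at 570 nm. Three replicate wells per concentration, each assay run at least three times.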

The next assay concerns A549. Kind of assay: Antiproliferative activity against human A549 cells after 48 hrs by MTT assay. Format: functional, cell-based. The following applies: A549, 48 h. Put shortly: as §1
On the technique in general: Tetrazolium assays rely on reduction of a dye to a coloured formazan, in cell work by metabolically active cells.

A short description of assay [2]: Inhibition of bovine brain tubulin polymerization preincubated for 10 mins measured after 20 mins. Set-up: species or system Bos taurus. Put shortly: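 Tubulin purified from bovine brain, used at 10 µM in glutamate buffer and preincubated with varying compound concentrations at 30 °C, then cooled to 0 °C. GTP added and mixtures warmed to 30 °C in a recording spectrophotometer, with assembly followed turbidimetrically.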

Assay [3] has as its system MCF7. Kind of assay: Induction of cell cycle arrest in human MCF7 cells assessed as accumulation at G0/G1 phase at 5 ug/ml after 24 hrs by flow cytometric analysis (reference value: 66%). Format: functional.
The test system of assay [4] is MCF7. Kind of assay: Induction of cell cycle arrest in human MCF7 cells assessed as accumulation at S phase at 5 ug/ml after 24 hrs by flow cytometric analysis (reference value: 12%). Format: functional. A general note: A flow cytometer gives signals particle by particle.
The subject of assay [5] is MCF7. The assay is described as follows: Induction of cell cycle arrest in human MCF7 cells assessed as accumulation at G2/M phase at 5 ug/ml after 24 hrs by flow cytometric analysis (reference value: 18%). It counts as functional.

What is called IC50 is the midpoint of a concentration-inhibition curve. A high value points to a need for much substance. Turning to `O=C(/C=C/c1ccccc1)Nc1nnc(-c2ccccc2)s1`, the IC50 is 1.47 µg/mL (≈ 4.78 µM) with MCF7 [1], 1.75 µg/mL (≈ 5.69 µM) in the assay on A549 and 5.68 µg/mL (≈ 18.5 µM) in assay [2].
The matching figures for `O=C(/C=C/c1ccc(F)cc1)Nc1nnc(-c2ccccc2)s1`: 1.45 µg/mL (≈ 4.46 µM), 1.82 µg/mL (≈ 5.59 µM) and 5.87 µg/mL (≈ 18 µM).
In the same order, the values of `O=C(/C=C/c1ccc(C(F)(F)F)cc1)Nc1nnc(-c2ccccc2)s1` are 1.52 µg/mL (≈ 4.05 µM), 1.78 µg/mL (≈ 4.74 µM) and 5.52 µg/mL (≈ 14.7 µM).
As to `Cc1ccc(/C=C/C(=O)Nc2nnc(-c3ccccc3)s2)cc1`, the results for the IC50 (in the assay with MCF7 [1]; in the assay on A549; in assay [2]) were 1.23 µg/mL (≈ 3.83 µM), 1.58 µg/mL (≈ 4.92 µM) and 4.49 µg/mL (≈ 14 µM), respectively.
In the same order, the values of `COc1ccc(/C=C/C(=O)Nc2nnc(-c3ccccc3)s2)cc1` are 0.83 µg/mL (≈ 2.46 µM), 0.76 µg/mL (≈ 2.25 µM) and 3.02 µg/mL (≈ 8.95 µM).
The matching figures for `O=C(/C=C/c1ccccc1)Nc1nnc(-c2ccc(Cl)cc2)s1`: 1.42 µg/mL (≈ 4.15 µM), 2.02 µg/mL (≈ 5.91 µM) and 6.56 µg/mL (≈ 19.2 µM).
Turning to `O=C(/C=C/c1ccc(F)cc1)Nc1nnc(-c2ccc(Cl)cc2)s1`, the IC50 with MCF7 [1] was determined as 1.58 µg/mL (≈ 4.39 µM); with A549, 2.06 µg/mL (≈ 5.73 µM); in assay [2], 7.08 µg/mL (≈ 19.7 µM).
As to `O=C(/C=C/c1ccc(C(F)(F)F)cc1)Nc1nnc(-c2ccc(Cl)cc2)s1`, the IC50 with MCF7 [1] amounted to 1.65 µg/mL (≈ 4.03 µM); with A549 it was 3.09 µg/mL (≈ 7.54 µM); in assay [2], 7.83 µg/mL (≈ 19.1 µM).
In the same order, the values of `Cc1ccc(/C=C/C(=O)Nc2nnc(-c3ccc(Cl)cc3)s2)cc1` are 1.44 µg/mL (≈ 4.05 µM), 1.25 µg/mL (≈ 3.51 µM) and 4.79 µg/mL (≈ 13.5 µM).
In the same order, the values of `COc1ccc(/C=C/C(=O)Nc2nnc(-c3ccc(Cl)cc3)s2)cc1` are 0.91 µg/mL (≈ 2.45 µM), 1.38 µg/mL (≈ 3.71 µM) and 5.68 µg/mL (≈ 15.3 µM).
As for `O=C(/C=C/c1ccccc1)Nc1nnc(-c2ccc(Br)cc2)s1`, the 50% inhibitory concentration (IC50) stood at 1.5 µg/mL (≈ 3.88 µM) in the assay with MCF7 [1], 2.18 µg/mL (≈ 5.64 µM) in the assay with A549 and 7.05 µg/mL (≈ 18.3 µM) in assay [2].
Consider `O=C(/C=C/c1ccc(F)cc1)Nc1nnc(-c2ccc(Br)cc2)s1`, for which the IC50 was determined as 1.49 µg/mL (≈ 3.69 µM) in the assay with MCF7 [1], 2.83 µg/mL (≈ 7 µM) in the assay on A549 and 8.66 µg/mL (≈ 21.4 µM) in assay [2].
In the case of `O=C(/C=C/c1ccc(C(F)(F)F)cc1)Nc1nnc(-c2ccc(Br)cc2)s1`, the IC50 in the assay on MCF7 [1] was found to be 1.58 µg/mL (≈ 3.48 µM); with A549 it was 4.68 µg/mL (≈ 10.3 µM); in assay [2], 10.6 µg/mL (≈ 23.3 µM).
In the same order, the values of `Cc1ccc(/C=C/C(=O)Nc2nnc(-c3ccc(Br)cc3)s2)cc1` are 1.32 µg/mL (≈ 3.3 µM), 1.51 µg/mL (≈ 3.77 µM) and 5.02 µg/mL (≈ 12.5 µM).
In the same order, the values of `COc1ccc(/C=C/C(=O)Nc2nnc(-c3ccc(Br)cc3)s2)cc1` are 1.13 µg/mL (≈ 2.71 µM), 1.04 µg/mL (≈ 2.5 µM) and 4.11 µg/mL (≈ 9.87 µM).
The matching figures for `Cc1ccc(-c2nnc(NC(=O)/C=C/c3ccccc3)s2)cc1`: 1.19 µg/mL (≈ 3.7 µM), 1.38 µg/mL (≈ 4.29 µM) and 4.83 µg/mL (≈ 15 µM).
For `Cc1ccc(-c2nnc(NC(=O)/C=C/c3ccc(F)cc3)s2)cc1`, the IC50 in the assay on MCF7 [1] turned out to be 1.27 µg/mL (≈ 3.74 µM); in the assay with A549 it was 1.23 µg/mL (≈ 3.62 µM); in assay [2] it was 5.08 µg/mL (≈ 15 µM).
In the same order, the values of `Cc1ccc(-c2nnc(NC(=O)/C=C/c3ccc(C(F)(F)F)cc3)s2)cc1` are 1.1 µg/mL (≈ 2.82 µM), 1.61 µg/mL (≈ 4.13 µM) and 5.16 µg/mL (≈ 13.3 µM).
The matching figures for `Cc1ccc(/C=C/C(=O)Nc2nnc(-c3ccc(C)cc3)s2)cc1`: 0.61 µg/mL (≈ 1.82 µM), 1.08 µg/mL (≈ 3.22 µM) and 4.15 µg/mL (≈ 12.4 µM).
In the same order, the values of `COc1ccc(/C=C/C(=O)Nc2nnc(-c3ccc(C)cc3)s2)cc1` are 0.35 µg/mL (≈ 0.996 µM), 0.66 µg/mL (≈ 1.88 µM) and 2.64 µg/mL (≈ 7.51 µM).
For `COc1ccc(-c2nnc(NC(=O)/C=C/c3ccccc3)s2)cc1`, the IC50 in the assay with MCF7 [1] was 0.78 µg/mL (≈ 2.31 µM); with A549, 0.68 µg/mL (≈ 2.02 µM); in assay [2] it was 3.08 µg/mL (≈ 9.13 µM).
`COc1ccc(-c2nnc(NC(=O)/C=C/c3ccc(F)cc3)s2)cc1`: the IC50 was 0.85 µg/mL (≈ 2.39 µM) in the assay with MCF7 [1], 0.75 µg/mL (≈ 2.11 µM) with A549 and 3.05 µg/mL (≈ 8.58 µM) in assay [2].
As to `COc1ccc(-c2nnc(NC(=O)/C=C/c3ccc(C(F)(F)F)cc3)s2)cc1`, the half-inhibitory concentration (IC50) with MCF7 [1] turned out to be 0.79 µg/mL (≈ 1.95 µM); in the assay with A549, 0.69 µg/mL (≈ 1.7 µM); in assay [2] it was 3.17 µg/mL (≈ 7.82 µM).
The matching figures for `COc1ccc(-c2nnc(NC(=O)/C=C/c3ccc(C)cc3)s2)cc1`: 0.31 µg/mL (≈ 0.882 µM), 0.58 µg/mL (≈ 1.65 µM) and 2.56 µg/mL (≈ 7.28 µM).
As for `COc1ccc(/C=C/C(=O)Nc2nnc(-c3ccc(OC)cc3)s2)cc1`, the IC50 with MCF7 [1] was 0.28 µg/mL (≈ 0.762 µM); in the assay with A549 it was 0.52 µg/mL (≈ 1.42 µM); in assay [2], 1.16 µg/mL (≈ 3.16 µM). Besides, the Activity in the assay with MCF7 [3] amounted to 2%; in the assay on MCF7 [4], 2%; in the assay on MCF7 [5] it was 68%.
`COc1cc2c(c(OC)c1OC)-c1ccc(OC)c(=O)cc1[C@@H](NC(C)=O)CC2` [COLCHICINE]: the IC50 with MCF7 [1] stood at 0.53 µg/mL (≈ 1.33 µM); with A549, 0.75 µg/mL (≈ 1.88 µM). The Activity came out at 2% with MCF7 [3], 3% with MCF7 [4] and 79% in the assay on MCF7 [5].
As for `COc1ccc(/C=C\c2cc(OC)c(OC)c(OC)c2)cc1O` [COMBRETASTATIN A4], the IC50 in the assay with MCF7 [1] was 0.41 µg/mL (≈ 1.3 µM); with A549, 0.55 µg/mL (≈ 1.74 µM); in assay [2], 0.81 µg/mL (≈ 2.56 µM).
